One assay deals with Cannabinoid receptor 1 (Rattus norvegicus, UniProt P20272). Briefly: Binding affinity against G protein coupled Cannabinoid receptor 1 using [3H]WIN-55212-2 in rat cerebellum membranes. It counts as cell membranes, Membrane. Put shortly: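 Rat cerebellum membranes washed in 50 mM Tris-HCl pH 7.4, resuspended at about 2 mg/mL protein. Incubated 90 min at 30 °C with 0.5 nM [3H]WIN55212-2 plus competitor in Tris/EDTA/MgCl2/5 mg/mL BSA buffer. Nonspecific binding defined with 10 µM SR141716A. Bound ligand separated by GF/C filtration and counted by scintillation. IC50 from curve fit, Ki by Cheng-Prusoff. Two to four experiments in triplicate.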
Cannabinoid receptor 1, sequence (P20272 whole entry): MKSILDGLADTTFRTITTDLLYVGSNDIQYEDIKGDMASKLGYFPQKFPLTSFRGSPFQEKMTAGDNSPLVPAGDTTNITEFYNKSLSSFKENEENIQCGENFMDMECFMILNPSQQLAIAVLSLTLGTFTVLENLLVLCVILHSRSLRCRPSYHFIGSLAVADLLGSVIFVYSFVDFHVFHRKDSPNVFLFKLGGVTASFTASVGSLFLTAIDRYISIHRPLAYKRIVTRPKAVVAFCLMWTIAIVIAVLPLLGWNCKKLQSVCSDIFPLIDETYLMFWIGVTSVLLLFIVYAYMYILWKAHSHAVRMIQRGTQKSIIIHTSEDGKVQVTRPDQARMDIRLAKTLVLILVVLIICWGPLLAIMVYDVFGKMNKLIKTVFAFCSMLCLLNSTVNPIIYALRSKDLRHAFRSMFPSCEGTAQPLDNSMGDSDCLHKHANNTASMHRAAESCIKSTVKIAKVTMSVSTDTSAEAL

For another assay, the target named is Cannabinoid receptor 2 (Homo sapiens, UniProt P34972). Briefly: Binding affinity against G protein coupled human Cannabinoid receptor 2 using [3H]CP-55940 in HEK293 EBNA transfected cells. It counts as cell-based. In outline:
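Incubated 90 min at 30 °C with 0.3 nM [3H]CP55940 plus competitor. Filtered and counted by scintillation. IC50 from curve fit, Ki by Cheng-Prusoff. Two to four experiments in triplicate.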

For assay [1], the target named is T1, Fatty-acid amide hydrolase 1 (Rattus norvegicus, UniProt P97612).
T1 sequence (P97612 whole entry): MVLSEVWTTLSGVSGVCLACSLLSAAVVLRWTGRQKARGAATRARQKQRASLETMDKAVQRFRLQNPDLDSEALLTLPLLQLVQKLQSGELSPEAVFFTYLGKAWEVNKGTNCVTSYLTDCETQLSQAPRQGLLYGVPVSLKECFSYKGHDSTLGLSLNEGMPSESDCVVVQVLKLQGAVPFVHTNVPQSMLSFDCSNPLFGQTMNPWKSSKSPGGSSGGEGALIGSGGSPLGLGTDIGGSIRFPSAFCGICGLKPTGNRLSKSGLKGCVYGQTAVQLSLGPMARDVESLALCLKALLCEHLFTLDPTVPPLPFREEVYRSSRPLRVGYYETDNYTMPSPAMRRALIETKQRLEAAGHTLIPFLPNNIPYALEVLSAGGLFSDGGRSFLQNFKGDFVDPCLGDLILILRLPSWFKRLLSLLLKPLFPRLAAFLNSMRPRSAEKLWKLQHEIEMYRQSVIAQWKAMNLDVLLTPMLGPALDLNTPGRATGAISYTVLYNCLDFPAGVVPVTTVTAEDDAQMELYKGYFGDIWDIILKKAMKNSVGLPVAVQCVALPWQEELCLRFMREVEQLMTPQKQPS
Put plainly: Inhibition of fatty acid amide hydrolase (FAAH) was determined using rat brain homogenates as the enzyme source and [3H]anandamide as substrate. It counts as tissue-based. In outline: (§1)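 Rat brain homogenate without cerebellum, in 10 mM Tris-HCl/1 mM EDTA pH 7.6, incubated 10 min at 37 °C with compound (ethanol carrier). Substrate: anandamide 2 µM final with trace [3H]anandamide labelled in the ethanolamine, plus BSA. Stopped on ice with chloroform/methanol; [3H]ethanolamine in the aqueous phase counted. Eight concentrations from 0.5 to 100 µM, at least three experiments.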

In assay [2] the target is T2, Fatty-acid amide hydrolase 1 (Rattus norvegicus) (UniProt P97612).
T2 sequence (whole entry): T1 sequence (P97612 whole entry)
Briefly: Maximum Inhibition of fatty acid amide hydrolase (FAAH) was determined using rat brain homogenates at 100 uM. Put shortly: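 Rat brain (minus cerebellum) homogenate in 10 mM Tris-HCl, 1 mM EDTA, pH 7.6, incubated 10 min at 37 °C with test agent or ethanol carrier. Substrate: 2 µM final anandamide with trace [3H]anandamide (ethanolamine label), 1% fatty acid free BSA. Stopped on ice plus chloroform/methanol. Aqueous-phase [3H]ethanolamine counted by scintillation. Inhibition read at 100 µM where IC50 fit failed.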

For assay [3], the species on record is Homo sapiens. Put plainly: Inhibition of [3H]anandamide transport(ANT) in human lymphoma U937 cell. The class given is functional. To be noted: U-937. In outline: (§2)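 U937 cells (10^6/mL, RPMI 1640) preincubated 10 min at 37 °C with inhibitor, highest concentration tested 50 µM. Then [3H]anandamide 0.45 nM plus cold anandamide (100 nM final) added for 7 min. Stopped by GF/C filtration and washed with Krebs-HEPES; radioactivity counted. Nonspecific uptake measured at 4 °C. IC50 by curve fit; maximum inhibition is the % inhibition at 50 µM.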

For assay [4], the species on record is Homo sapiens. Put plainly: Maximum Inhibition of anandamide transport(ANT) was determined against human lymphoma U937 cell at a dose of 50 uM. It counts as functional, U-937. Put shortly:
as §2

Assay [5] deals with Transient receptor potential cation channel subfamily V member 1 (Rattus norvegicus, UniProt O35433). Put plainly: Binding affinity against vanilloid receptor 1 (VR1) using [3H]RTX in rat spinal cord membranes. The class given is cell membranes, Membrane. Put shortly:
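Rat spinal cord membranes (about 1 mg/mL protein) in HEPES/sucrose buffer pH 7.4 with 0.25 mg/mL BSA. Incubated 60 min at 37 °C with 25 pM [3H]RTX plus competitor; nonspecific binding defined with 1 µM RTX. Stopped on ice, α1-acid glycoprotein added, membranes pelleted and counted. Ki by Cheng-Prusoff. Two to four experiments in triplicate.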

Assay [6] has as its target T1, Fatty-acid amide hydrolase 1. Briefly: Maximum Inhibition of fatty acid amide hydrolase (FAAH) was determined using rat brain homogenates at concentrations ranging from 0.5 to 100 uM. Put shortly:
as §1

Cannabinoid receptor 2, sequence (P34972 whole entry): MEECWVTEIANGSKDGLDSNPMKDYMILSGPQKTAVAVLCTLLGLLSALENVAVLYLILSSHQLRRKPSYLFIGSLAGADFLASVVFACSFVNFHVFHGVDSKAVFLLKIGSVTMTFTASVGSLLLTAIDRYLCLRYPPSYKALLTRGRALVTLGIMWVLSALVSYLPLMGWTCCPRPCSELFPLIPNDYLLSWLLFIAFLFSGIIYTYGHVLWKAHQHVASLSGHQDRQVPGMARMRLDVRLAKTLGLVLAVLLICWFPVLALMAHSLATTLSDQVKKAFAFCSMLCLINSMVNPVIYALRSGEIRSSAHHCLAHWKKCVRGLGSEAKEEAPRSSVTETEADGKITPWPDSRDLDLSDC
Transient receptor potential cation channel subfamily V member 1, sequence (O35433 whole entry): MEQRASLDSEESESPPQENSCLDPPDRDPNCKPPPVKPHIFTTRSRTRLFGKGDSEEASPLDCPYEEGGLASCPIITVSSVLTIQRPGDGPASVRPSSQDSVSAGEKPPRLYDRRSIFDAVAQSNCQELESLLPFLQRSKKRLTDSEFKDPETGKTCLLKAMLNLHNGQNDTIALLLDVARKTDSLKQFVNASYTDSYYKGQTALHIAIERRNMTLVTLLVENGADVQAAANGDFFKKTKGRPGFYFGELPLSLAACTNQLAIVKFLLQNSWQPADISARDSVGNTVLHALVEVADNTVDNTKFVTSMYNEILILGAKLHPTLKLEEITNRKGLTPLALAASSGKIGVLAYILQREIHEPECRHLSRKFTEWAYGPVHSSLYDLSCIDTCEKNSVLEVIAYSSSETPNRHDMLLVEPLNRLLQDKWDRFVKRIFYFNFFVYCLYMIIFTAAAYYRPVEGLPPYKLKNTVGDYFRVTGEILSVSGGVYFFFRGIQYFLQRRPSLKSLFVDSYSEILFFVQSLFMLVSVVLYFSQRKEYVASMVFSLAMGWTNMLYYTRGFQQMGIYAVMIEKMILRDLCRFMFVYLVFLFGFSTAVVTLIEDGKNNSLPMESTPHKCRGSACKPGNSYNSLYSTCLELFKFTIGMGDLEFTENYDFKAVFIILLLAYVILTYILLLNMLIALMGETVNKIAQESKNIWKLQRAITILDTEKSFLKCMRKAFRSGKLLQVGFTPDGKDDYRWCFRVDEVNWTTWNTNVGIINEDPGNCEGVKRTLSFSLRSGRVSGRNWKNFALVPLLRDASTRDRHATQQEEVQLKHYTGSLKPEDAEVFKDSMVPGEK

For orientation: Ki means the equilibrium dissociation constant of an inhibitor or competing ligand from its target. A high value points to weaker binding. What is called IC50 is the midpoint of a concentration-inhibition curve. A low value points to inhibition by little substance. On to `CCCCC/C=C\C/C=C\C/C=C\C/C=C\CCCC(=O)NCCc1ccco1`, for which the Ki on Cannabinoid receptor 1 was over 5 µM; at Cannabinoid receptor 2, over 1 µM; in assay [5], over 5 µM. The IC50 is over 120 µM in assay [1] and 12.8 µM in the assay listed under Homo sapiens [3]. Also, the Max inhibition is 38% in assay [2] and over 85% in the assay listed under Homo sapiens [4].
With `CCCCC/C=C\C/C=C\C/C=C\C/C=C\CCCC(=O)O[C@@H](C)c1ccco1`, the results for the Ki (at Cannabinoid receptor 1; at Cannabinoid receptor 2; in assay [5]) were over 1 µM, over 5 µM and over 5 µM, respectively. Besides, the concentration for half-maximal inhibition (IC50) in assay [1] is over 120 µM. The Max inhibition in assay [2] is 24%; in the assay filed under Homo sapiens [4], 55%.
With `CCCCC/C=C\C/C=C\C/C=C\C/C=C\CCCC(=O)N(C)Cc1ccoc1`, the Ki on Cannabinoid receptor 1 and at Cannabinoid receptor 2 was over 1 µM throughout. Also, the IC50 in assay [1] is over 120 µM; in assay [6] it was 24 µM; in the assay filed under Homo sapiens [3], 111 µM. The molecule further returned a Max inhibition in the assay listed under Homo sapiens [4] of over 85%.
Take `CCCCC/C=C\C/C=C\C/C=C\C/C=C\CCCC(=O)O[C@H](C)c1ccco1`: the Ki was over 1 µM at Cannabinoid receptor 1, over 5 µM on Cannabinoid receptor 2 and over 5 µM in assay [5]. The molecule also had an IC50 in assay [1] of over 120 µM. The Max inhibition in assay [2] was 19%; in the assay filed under Homo sapiens [4], 37%.

The record behind these values is ChEMBL document CHEMBL1136766, “Design, synthesis, and biological evaluation of new inhibitors of the endocannabinoid uptake: comparison with effects on fatty acid amidohydrolase” (J Med Chem, 2003).
